The subject of data set [1] is Rattus norvegicus. Kind of data set: Inhibition of 8-OH-DPAT-induced hyperlocomotory activity in Sprague-Dawley rat administered orally 60 mins before 8-OH-DPATchallenge. As to conditions: po. It counts as functional. The procedure, abridged:
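Male Sprague-Dawley rats (250–350 g) dosed orally (5 mL/kg) at 0.03, 0.1 or 0.3 mg/kg or vehicle, 60 min before sc 8-OH-DPAT 0.2 mg/kg (2 mL/kg). Total distance travelled recorded by infrared sensors over 30 min immediately after; 8–9 rats per group.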

A short description of data set [2]: Solubility of the compound in simulated gastric fluid at pH 1.2 at 25 degC. It counts as physicochemical.
The nature of data set [3]: Solubility of the compound in fed state simulated intestinal fluid at pH 5.5 at 25 degC. The format is physicochemical. The procedure, abridged: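 Solubility determined at 25 °C in fed state simulated intestinal fluid at pH 5.5.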
Data set [4] is described as follows: Solubility of the compound in water. The format is physicochemical. Put shortly: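 Measured on the dihydrochloride salt form, dissolved in water.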
Data set [5] can be described thus: Clearance in Sprague-Dawley rat at 0.5 mg/kg, iv after 24 hrs. The format is ADME, organism-based. Also on record: dose 0.5 mg/kg, route intravenous. The settings on record: in vivo. The procedure, abridged:
(§1)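 Male Sprague-Dawley rats given 0.5 mg/kg iv (2 mL/kg, 2.5% DMSO in glucosate solution), n=3, cassette dosing; blood collected at intervals up to 24 h, protein precipitation and LC-MS/MS quantification.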

A short description of data set [6]: Half life in Sprague-Dawley rat at 0.5 mg/kg, iv after 24 hrs. It counts as ADME, organism-based. Also on record: dose 0.5 mg/kg, route intravenous. The settings on record: in vivo. The procedure, abridged:
as §1

Data set [7] in a line: Oral bioavailability in Sprague-Dawley rat at 1 mg/kg, po after 24 hrs. As to conditions: in vivo. The format is ADME, organism-based. The procedure, abridged:
(§2)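 Male Sprague-Dawley rats dosed po at 1 mg/kg (10 mL/kg, 1% DMSO in aqueous 0.5% methocel), n=3, as a cassette with other compounds; blood sampled at intervals up to 24 h and analysed by protein precipitation then LC-MS/MS.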

A short description of data set [8]: Cmax in Sprague-Dawley rat at 1 mg/kg, po after 24 hrs. The format is ADME, organism-based. Details: dose 1 mg/kg, route oral. As to conditions: in vivo. The procedure, abridged:
as §2

Data set [9] is described as follows: AUC (0 to infinity) in Sprague-Dawley rat at 1 mg/kg, po after 24 hrs. It counts as ADME, organism-based. Details: time infinity, dose 1 mg/kg, route oral. The settings on record: plasma. The procedure, abridged: as §2
A short description of data set [10]: Ratio of drug level in brain to blood in Sprague-Dawley rat after 1 hr. It counts as ADME, tissue-based. The settings on record: read-out: BBR. Put shortly: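 Male Sprague-Dawley rats dosed iv at 0.5 mg/kg (2.5% DMSO in glucosate), n=3, as a cassette. At 1 h, CO2 anaesthesia, blood taken by heart puncture and brain removed. Both matrices analysed by protein precipitation and LC-MS/MS.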

The target in data set [11] is Voltage-gated inwardly rectifying potassium channel KCNH2 (Homo sapiens, UniProt Q12809). Kind of data set: Displacement of [3H]dofetilide from human ERG by SPA.
Data set [12] concerns the target T1, 5-hydroxytryptamine receptor 2C (Homo sapiens, UniProt P28335).
T1 sequence (P28335 whole entry): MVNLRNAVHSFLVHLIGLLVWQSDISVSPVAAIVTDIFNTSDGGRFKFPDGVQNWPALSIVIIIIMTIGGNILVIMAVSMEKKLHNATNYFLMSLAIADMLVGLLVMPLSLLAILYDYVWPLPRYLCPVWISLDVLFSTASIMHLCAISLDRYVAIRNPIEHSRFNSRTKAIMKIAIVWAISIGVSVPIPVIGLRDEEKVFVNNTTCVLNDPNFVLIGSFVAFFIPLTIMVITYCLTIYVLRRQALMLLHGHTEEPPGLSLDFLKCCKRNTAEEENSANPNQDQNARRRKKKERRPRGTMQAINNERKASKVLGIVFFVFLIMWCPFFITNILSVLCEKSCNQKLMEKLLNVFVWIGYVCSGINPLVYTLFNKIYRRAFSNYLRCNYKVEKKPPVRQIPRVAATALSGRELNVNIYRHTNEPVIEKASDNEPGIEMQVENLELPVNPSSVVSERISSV
Kind of data set: Binding affinity to human recombinant 5-HT2C receptor by radioligand displacement assay. Background: In a radioligand displacement assay an active substance lowers the binding of a labelled ligand.

Data set [13] deals with 5-hydroxytryptamine receptor 6 (Homo sapiens, UniProt P50406). Kind of data set: Binding affinity to human recombinant 5-HT6 receptor by radioligand displacement assay.
The target of data set [14] is Cytochrome P450 1A2 (Homo sapiens, UniProt P05177). As to the kind of experiment: Inhibition of human recombinant CYP1A2.
The target of data set [15] is Cytochrome P450 2C9 (Homo sapiens, UniProt P11712). Kind of data set: Inhibition of human recombinant CYP2C9.
For data set [16], the target named is Cytochrome P450 2C19 (Homo sapiens, UniProt P33261). As to the kind of experiment: Inhibition of human recombinant CYP219.
For data set [17], the target named is Cytochrome P450 2D6 (Homo sapiens, UniProt P10635). As to the kind of experiment: Inhibition of human recombinant CYP2D6.
Data set [18] deals with T2, Cytochrome P450 3A4 (Homo sapiens, UniProt P08684). Kind of data set: Inhibition of human recombinant CYP3A4.
Data set [19] has as its target T2, Cytochrome P450 3A4. As to the kind of experiment: Inhibition of CYP3A4 in human liver microsomes using midazolam as probe. In general terms: Liver microsomes are a subcellular fraction often used to study metabolism.
Data set [20] concerns the target Alpha-1A adrenergic receptor (Rattus norvegicus, UniProt P43140). Kind of data set: Inhibition of rat adrenergic alpha1A receptor.
The target of data set [21] is Alpha-1B adrenergic receptor (Rattus norvegicus, UniProt P15823). Kind of data set: Inhibition of rat adrenergic Alpha-1B receptor.
Data set [22] in a line: Protein binding in rat plasma at 1 ug/mL by equilibrium dialysis method. (In general: In equilibrium dialysis free small molecules cross a membrane that holds back macromolecules.)
Data set [23] in a line: Plasma protein binding in dog at 1 ug/mL by equilibrium dialysis method.
Data set [24] in a line: Plasma protein binding in human at 1 ug/mL by equilibrium dialysis method.
Data set [25] addresses T2, Cytochrome P450 3A4. As to the kind of experiment: Inhibition of CYP3A4 in human liver microsomes using atorvastatin as probe.
Data set [26] addresses T2, Cytochrome P450 3A4. As to the kind of experiment: Inhibition of CYP3A4 in human liver microsomes using nifedipine as probe.
Data set [27] can be described thus: Clearance in dog at 0.5 mg/kg, iv. The settings on record: in vivo.
Data set [28] in a line: Half life in dog at 0.5 mg/kg, iv. The settings on record: in vivo.
A short description of data set [29]: Clearance in cynomolgus monkey at 1 mg/kg, iv. The settings on record: in vivo.
The nature of data set [30]: Half life in cynomolgus monkey at 1 mg/kg, iv. The settings on record: in vivo.
Data set [31] in a line: in vivo. As to conditions: dog, po, 1 mg/kg.
Data set [32] can be described thus: in vivo. As to conditions: dog, po, 10 mg/kg.
Data set [33] can be described thus: in vivo. As to conditions: dog, plasma, po, 10 mg/kg.
Data set [34] can be described thus: in vivo. As to conditions: cynomolgus monkey, po, 10 mg/kg.
Data set [35] can be described thus: in vivo. As to conditions: cynomolgus monkey, po, 10 mg/kg. The source holds these as a separate data set.
Data set [36] is described as follows: in vivo. As to conditions: cynomolgus monkey, plasma, po, 10 mg/kg.

Structures are written as SMILES. pIC50, pKi: −log10 of the molar value.

Consider four compounds from ChEMBL document CHEMBL1629528 (J Med Chem, 2010).

T2 sequence (P08684 whole entry): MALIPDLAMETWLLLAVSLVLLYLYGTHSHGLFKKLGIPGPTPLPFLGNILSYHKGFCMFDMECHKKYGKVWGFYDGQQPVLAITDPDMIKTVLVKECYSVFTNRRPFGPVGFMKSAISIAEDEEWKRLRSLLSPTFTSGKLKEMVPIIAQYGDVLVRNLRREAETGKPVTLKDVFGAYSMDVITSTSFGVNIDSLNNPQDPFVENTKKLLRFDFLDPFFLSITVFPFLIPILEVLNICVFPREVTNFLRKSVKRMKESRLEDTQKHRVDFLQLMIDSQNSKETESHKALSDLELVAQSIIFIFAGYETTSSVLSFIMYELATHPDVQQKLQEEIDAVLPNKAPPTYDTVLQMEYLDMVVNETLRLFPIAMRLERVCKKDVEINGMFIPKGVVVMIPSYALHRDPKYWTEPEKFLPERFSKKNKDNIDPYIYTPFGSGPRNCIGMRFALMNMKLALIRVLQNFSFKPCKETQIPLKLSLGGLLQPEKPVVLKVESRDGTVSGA
Cytochrome P450 2C9, sequence (P11712 whole entry): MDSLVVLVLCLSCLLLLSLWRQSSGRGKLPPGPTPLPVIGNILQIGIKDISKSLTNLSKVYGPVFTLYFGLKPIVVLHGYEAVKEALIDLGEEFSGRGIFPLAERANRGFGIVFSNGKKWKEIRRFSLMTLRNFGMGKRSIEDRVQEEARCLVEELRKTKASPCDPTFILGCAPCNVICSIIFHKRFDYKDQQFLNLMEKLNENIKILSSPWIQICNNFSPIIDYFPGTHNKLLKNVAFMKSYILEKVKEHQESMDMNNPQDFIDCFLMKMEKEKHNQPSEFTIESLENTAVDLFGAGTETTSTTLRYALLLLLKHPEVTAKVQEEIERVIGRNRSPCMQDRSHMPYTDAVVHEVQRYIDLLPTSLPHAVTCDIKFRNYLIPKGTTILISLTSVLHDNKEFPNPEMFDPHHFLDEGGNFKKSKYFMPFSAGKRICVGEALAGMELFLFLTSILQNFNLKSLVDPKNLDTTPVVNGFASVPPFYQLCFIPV
5-hydroxytryptamine receptor 6, sequence (P50406 whole entry): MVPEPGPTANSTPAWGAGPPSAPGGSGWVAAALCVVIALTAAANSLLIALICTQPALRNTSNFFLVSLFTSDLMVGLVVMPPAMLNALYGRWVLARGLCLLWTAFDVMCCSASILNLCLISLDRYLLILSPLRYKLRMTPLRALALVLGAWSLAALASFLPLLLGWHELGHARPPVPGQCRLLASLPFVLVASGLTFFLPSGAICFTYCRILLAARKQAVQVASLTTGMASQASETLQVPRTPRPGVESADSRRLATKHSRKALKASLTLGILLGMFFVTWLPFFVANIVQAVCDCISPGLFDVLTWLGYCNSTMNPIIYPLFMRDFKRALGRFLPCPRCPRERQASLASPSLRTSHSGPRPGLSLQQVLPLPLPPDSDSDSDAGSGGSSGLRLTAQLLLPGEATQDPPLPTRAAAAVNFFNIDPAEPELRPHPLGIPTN
Alpha-1A adrenergic receptor, sequence (P43140 whole entry): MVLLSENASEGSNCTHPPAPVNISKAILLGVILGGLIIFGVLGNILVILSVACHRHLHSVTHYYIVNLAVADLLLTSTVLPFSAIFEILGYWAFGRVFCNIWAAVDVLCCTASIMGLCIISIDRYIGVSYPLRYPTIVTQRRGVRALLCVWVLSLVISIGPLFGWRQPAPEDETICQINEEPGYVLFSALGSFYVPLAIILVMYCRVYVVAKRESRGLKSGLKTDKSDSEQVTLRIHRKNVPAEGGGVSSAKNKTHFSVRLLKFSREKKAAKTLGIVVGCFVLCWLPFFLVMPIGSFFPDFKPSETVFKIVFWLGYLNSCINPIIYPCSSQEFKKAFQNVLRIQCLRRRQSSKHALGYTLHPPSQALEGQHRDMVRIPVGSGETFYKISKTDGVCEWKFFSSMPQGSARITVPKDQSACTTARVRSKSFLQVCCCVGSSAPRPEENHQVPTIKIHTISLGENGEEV
Cytochrome P450 2C19, sequence (P33261 whole entry): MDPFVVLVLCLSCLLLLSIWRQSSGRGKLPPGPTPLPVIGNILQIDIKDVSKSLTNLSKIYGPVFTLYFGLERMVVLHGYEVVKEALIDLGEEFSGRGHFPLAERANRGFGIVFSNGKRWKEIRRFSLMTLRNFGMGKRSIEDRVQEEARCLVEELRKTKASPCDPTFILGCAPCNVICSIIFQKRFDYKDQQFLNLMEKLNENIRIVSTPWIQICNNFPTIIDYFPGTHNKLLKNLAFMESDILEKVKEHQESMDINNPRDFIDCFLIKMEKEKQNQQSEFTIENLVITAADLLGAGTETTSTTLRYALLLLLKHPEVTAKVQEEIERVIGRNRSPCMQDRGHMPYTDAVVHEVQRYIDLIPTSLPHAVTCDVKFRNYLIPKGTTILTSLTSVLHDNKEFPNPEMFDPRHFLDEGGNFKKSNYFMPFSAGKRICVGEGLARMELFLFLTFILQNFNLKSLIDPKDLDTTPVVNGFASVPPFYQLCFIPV
Cytochrome P450 2D6, sequence (P10635 whole entry): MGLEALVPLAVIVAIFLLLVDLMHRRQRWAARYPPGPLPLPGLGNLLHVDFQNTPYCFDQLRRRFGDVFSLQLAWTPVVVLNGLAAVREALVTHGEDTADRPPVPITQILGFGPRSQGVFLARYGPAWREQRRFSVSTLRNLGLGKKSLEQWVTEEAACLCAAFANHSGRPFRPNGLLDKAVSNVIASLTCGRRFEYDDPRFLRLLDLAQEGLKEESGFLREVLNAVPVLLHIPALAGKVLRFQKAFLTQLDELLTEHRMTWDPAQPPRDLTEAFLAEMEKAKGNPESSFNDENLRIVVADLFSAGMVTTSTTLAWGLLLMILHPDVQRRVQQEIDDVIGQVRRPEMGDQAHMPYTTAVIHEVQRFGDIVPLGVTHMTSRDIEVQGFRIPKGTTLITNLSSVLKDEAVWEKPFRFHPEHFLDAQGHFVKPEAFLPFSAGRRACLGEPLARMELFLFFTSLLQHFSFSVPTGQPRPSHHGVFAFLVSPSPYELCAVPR
Cytochrome P450 1A2, sequence (P05177 whole entry): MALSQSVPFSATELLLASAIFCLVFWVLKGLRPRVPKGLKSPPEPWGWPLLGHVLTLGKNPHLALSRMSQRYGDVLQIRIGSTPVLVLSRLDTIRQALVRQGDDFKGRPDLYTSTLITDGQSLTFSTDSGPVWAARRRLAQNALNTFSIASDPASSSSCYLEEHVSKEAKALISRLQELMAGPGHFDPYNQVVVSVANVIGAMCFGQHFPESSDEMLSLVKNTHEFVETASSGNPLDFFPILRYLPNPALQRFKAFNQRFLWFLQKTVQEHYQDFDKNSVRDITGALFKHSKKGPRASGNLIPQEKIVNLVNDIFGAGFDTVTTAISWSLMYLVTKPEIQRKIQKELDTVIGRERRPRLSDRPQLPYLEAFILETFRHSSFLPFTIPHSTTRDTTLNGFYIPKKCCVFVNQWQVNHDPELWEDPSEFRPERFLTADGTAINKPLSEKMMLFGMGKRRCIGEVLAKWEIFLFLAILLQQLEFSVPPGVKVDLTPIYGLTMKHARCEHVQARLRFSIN
Alpha-1B adrenergic receptor, sequence (P15823 whole entry): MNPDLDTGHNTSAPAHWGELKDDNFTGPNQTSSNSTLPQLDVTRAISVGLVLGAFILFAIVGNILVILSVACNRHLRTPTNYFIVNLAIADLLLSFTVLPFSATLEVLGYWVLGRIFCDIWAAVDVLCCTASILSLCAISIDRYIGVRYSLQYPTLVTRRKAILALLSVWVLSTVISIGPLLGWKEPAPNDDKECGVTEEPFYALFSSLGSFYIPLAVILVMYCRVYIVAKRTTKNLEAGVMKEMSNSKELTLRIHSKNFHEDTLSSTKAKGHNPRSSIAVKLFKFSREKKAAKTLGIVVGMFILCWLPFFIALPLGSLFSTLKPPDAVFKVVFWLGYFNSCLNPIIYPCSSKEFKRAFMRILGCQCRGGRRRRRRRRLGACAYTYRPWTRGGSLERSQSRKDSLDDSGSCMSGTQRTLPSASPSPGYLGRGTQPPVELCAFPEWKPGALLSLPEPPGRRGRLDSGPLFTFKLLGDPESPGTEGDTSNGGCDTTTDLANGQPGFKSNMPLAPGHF

In the case of `CC(=O)Nc1cccc(CCN2CCN(c3cccc4nc(C)ccc34)CC2)c1.Cl.Cl`, the 50% effect level in data set [1] (ED50) was put at a dose of 0.09 mg/kg. The solubility (usually the concentration that dissolves in the medium under given conditions) in [2] was more than 10000 µg/mL; in [3] it was 5000 µg/mL; in data set [4] it was more than 10000 µg/mL. The clearance – broadly, the volume of plasma or blood freed of the substance per unit of time – in [5] stood at 10 mL/min/kg. In addition, the half-life – broadly, the time needed for the level to fall by half in the phase considered – in data set [6] was 4.6 h. Besides, in data set [7], the bioavailability (usually dose-corrected exposure relative to a reference, in per cent) was 51%. The Cmax (in general, the highest concentration seen after dosing) in data set [8] is 98 ng/mL. In addition, the total exposure AUC(0-inf) (usually the area under the concentration-time curve extrapolated to infinity) in data set [9] was 893 ng·h/mL. Also, the Kp at 1 h in data set [10] is 0.7.

Take `Cc1ccc2c(N3CCN(CCc4cccc(NS(C)(=O)=O)c4)CC3)cccc2n1.Cl.Cl`: in [1], the 50% effective dose (ED50) (as a rule, the dose that gives a 50% effect, or the effect in half of the subjects) is 1 mg/kg. Also, the solubility is more than 10000 µg/mL in data set [2], 600 µg/mL in data set [3] and more than 10000 µg/mL in data set [4]. In data set [5], this compound showed a clearance of 7 mL/min/kg. The half-life in data set [6] is 3.9 h. In addition, the bioavailability in data set [7] stood at 56%. Also, the concentration in data set [8] peaked (Cmax) at 243 ng/mL. Moreover, in data set [9], the area under the curve AUC(0-inf) is 1450 ng·h/mL. The Kp at 1 h in [10] was found to be 0.5.

Take `Cc1ccc2c(N3CCN(CCc4cccc(N5CCNC5=O)c4)CC3)cccc2n1` [GSK163090]: the pKi (usually the Ki on a negative log10 scale, so that one unit is a factor of ten) in data set [11] was 4.90; in data set [12] it was 5.80; in data set [13], less than 5.30. Besides, the pIC50 (as a rule, −log10 of the IC50, conventionally taken in molar units) is 4.02 in data set [14]; 4.22 in data set [15]; 4.12 in [16]; 4.07 in [17]; 4.17 in data set [18]; 4.68 in data set [19]. In addition, the negative logarithm of the IC50 (pIC50) is 7.60 in [20], 7.60 in [21], 4.68 in data set [25] and 4.68 in data set [26]. For the same compound, the fraction unbound (in general, free concentration divided by total concentration) at 1 ug/mL in data set [22] was 0.041; in data set [23], 0.045; in data set [24], 0.041.

In the case of `Cc1ccc2c(N3CCN(CCc4cccc(N5CCNC5=O)c4)CC3)cccc2n1.Cl.Cl`, in data set [1], the ED50 amounted to 0.03 mg/kg. Also, the results for the solubility in [2], in data set [3] and in [4] were more than 10000 µg/mL, 500 µg/mL and more than 10000 µg/mL, respectively. Besides, the clearance turned out to be 11 mL/min/kg in data set [5], 60 mL/min/kg in data set [27] and 25 mL/min/kg in data set [29]. Besides, the results for the half-life in data set [6], in [28] and in [30] were 3.2 h, 0.8 h and 5.3 h, respectively. The bioavailability in [7] is 58%; in data set [31], 6%; in [34], 63%. Further, the figures for the Cmax in data set [8], in [32] and in data set [35] were 122 ng/mL, 1300 ng/mL and 1390 ng/mL, respectively. The figures for the AUC(0-inf) in data set [9], in [33] and in data set [36] were 889 ng·h/mL, 2550 ng·h/mL and 4220 ng·h/mL, respectively. Further, the Kp at 1 h in data set [10] was 0.5.
